Laboratory results from publication PMC5586103 (Bioorganic & medicinal chemistry letters, 2015).

Experiments:
[1] = test system: normal human fibroblasts (NHFB); test: SRB cytotoxicity assay in normal human fibroblasts; format: cell-based; conditions: Fibroblast, read-out: EC50 NHFB
[2] = test system: NSCLC cell line H460; test: SRB cytotoxicity assay in NSCLC cell line H460; format: cell-based; conditions: for cytoselective anti-cancer effects in H460 and H460TaxR cells (in words): single concentration 10 µM, SRB, H460 and H460TaxR versus NHFB
Method in brief: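 Sulforhodamine B (SRB) viability assay in H460 cells, run alongside drug-resistant H460TaxR and normal human fibroblasts (NHFB). The initial screen used a single test-compound concentration of 10 µM. DMSO served as the negative control, and viability in DMSO was set to 100%. Selected compounds were also tested across a range of doses in H460 and H460TaxR to give dose-dependent cytotoxicity.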

[3] = high throughput aqueous solubility assay; format: physicochemical; conditions: for aqueous solubility (in words): comparison within libraries

Row | SMILES | EC50 [1] [µM] | cytoselective anti-cancer effects in H460 and H460TaxR cells (in words) [2] | anti-cancer activity (in words) ([2]; H460 and H460TaxR) | also measured
1 | CN(C)c1ccc(/C=C2/SC(=Nc3ccccc3)NC2=O)cc1 [Compound 1] | > 100 | good cytoselective anti-cancer effects | – | –
2 | CCN(CC)c1ccc(/C=C2/SC(Nc3ccccc3)=NC2=O)cc1 [Compound 2] | > 100 | good cytoselective anti-cancer effects | – | –
3 | O=C1N=C(Nc2ccccc2)S/C1=C/c1ccc(N2CCOCC2)cc1 [Compound 3] | > 100 | – | – | –
4 | CN1CCN(c2ccc(/C=C3/SC(Nc4ccccc4)=NC3=O)cc2)CC1 [Compound 4] | – | good cytoselective anti-cancer effects | – | –
5 | O=C1N=C(Nc2ccccc2)S/C1=C/c1ccc(N2CCNCC2)cc1 [Compound 5] | > 100 | – | reduced anticancer activity | aqueous solubility (in words) [3]: largest improvement in aqueous solubility
6 | O=C1N=C(Nc2ccc(O)cc2)S/C1=C/c1ccc(N2CCNCC2)cc1 [Compound 10] | – | – | reduced anticancer activity | aqueous solubility (in words) [3]: largest improvement in aqueous solubility
7 | CN(C)c1ccc(/C=C2/SC(=Nc3ccccc3Cl)NC2=O)cc1 [Compound 11] | – | good cytoselective anti-cancer effects | – | –
8 | CCN(CC)c1ccc(/C=C2/SC(Nc3ccccc3Cl)=NC2=O)cc1 [Compound 12] | – | good cytoselective anti-cancer effects | – | –
9 | Cc1ccccc1/N=C1\NC(=O)/C(=C\c2ccc(N(C)C)cc2)S1 [Compound 21] | – | good cytoselective anti-cancer effects | – | –
10 | CCN(CC)c1ccc(/C=C2/SC(Nc3ccccc3C)=NC2=O)cc1 [Compound 22] | – | good cytoselective anti-cancer effects | – | –
11 | Cc1ccccc1NC1=NC(=O)/C(=C\c2ccc(N3CCNCC3)cc2)S1 [Compound 25] | – | – | reduced anticancer activity | aqueous solubility (in words) [3]: largest improvement in aqueous solubility
12 | CN(C)c1ccc(/C=C2/SC(N(c3ccccc3)c3ccccc3)=NC2=O)cc1 [Compound 26] | > 100 | – | – | –
13 | CCN(CC)c1ccc(/C=C2/SC(N(c3ccccc3)c3ccccc3)=NC2=O)cc1 [Compound 27] | > 100 | – | – | –
14 | CN(C)c1ccc(/C=C2/SC(N(C)c3ccccc3)=NC2=O)cc1 [Compound 31] | – | potent cytoselective anti-cancer activity | – | improvement in aqueous solubility ([3]; compared to compound 1): 5 fold; improvement in anti-cancer activity (EC50) ([2]; H460 and H460TaxR, compared to compound 1): 10 fold
15 | CCN(CC)c1ccc(/C=C2/SC(N(C)c3ccccc3)=NC2=O)cc1 [Compound 32] | > 100 | potent cytoselective anti-cancer activity | – | aqueous solubility (in words) [3]: did not improve solubility
16 | CN(C1=NC(=O)/C(=C\c2ccc(N3CCOCC3)cc2)S1)c1ccccc1 [Compound 33] | > 100 | – | weak anti-cancer effects | aqueous solubility (in words) [3]: significantly better
17 | CN1CCN(c2ccc(/C=C3/SC(N(C)c4ccccc4)=NC3=O)cc2)CC1 [Compound 34] | – | – | weak anti-cancer effects | –
18 | CN(C1=NC(=O)/C(=C\c2ccc(N3CCNCC3)cc2)S1)c1ccccc1 [Compound 35] | – | – | weak anti-cancer effects | –
